What was measured:
[1] = biological target: T1, Tyrosine-protein kinase receptor UFO (Homo sapiens, UniProt P30530); test: Inhibition of AXL (unknown origin) by ELISA
T1 sequence (P30530 whole entry): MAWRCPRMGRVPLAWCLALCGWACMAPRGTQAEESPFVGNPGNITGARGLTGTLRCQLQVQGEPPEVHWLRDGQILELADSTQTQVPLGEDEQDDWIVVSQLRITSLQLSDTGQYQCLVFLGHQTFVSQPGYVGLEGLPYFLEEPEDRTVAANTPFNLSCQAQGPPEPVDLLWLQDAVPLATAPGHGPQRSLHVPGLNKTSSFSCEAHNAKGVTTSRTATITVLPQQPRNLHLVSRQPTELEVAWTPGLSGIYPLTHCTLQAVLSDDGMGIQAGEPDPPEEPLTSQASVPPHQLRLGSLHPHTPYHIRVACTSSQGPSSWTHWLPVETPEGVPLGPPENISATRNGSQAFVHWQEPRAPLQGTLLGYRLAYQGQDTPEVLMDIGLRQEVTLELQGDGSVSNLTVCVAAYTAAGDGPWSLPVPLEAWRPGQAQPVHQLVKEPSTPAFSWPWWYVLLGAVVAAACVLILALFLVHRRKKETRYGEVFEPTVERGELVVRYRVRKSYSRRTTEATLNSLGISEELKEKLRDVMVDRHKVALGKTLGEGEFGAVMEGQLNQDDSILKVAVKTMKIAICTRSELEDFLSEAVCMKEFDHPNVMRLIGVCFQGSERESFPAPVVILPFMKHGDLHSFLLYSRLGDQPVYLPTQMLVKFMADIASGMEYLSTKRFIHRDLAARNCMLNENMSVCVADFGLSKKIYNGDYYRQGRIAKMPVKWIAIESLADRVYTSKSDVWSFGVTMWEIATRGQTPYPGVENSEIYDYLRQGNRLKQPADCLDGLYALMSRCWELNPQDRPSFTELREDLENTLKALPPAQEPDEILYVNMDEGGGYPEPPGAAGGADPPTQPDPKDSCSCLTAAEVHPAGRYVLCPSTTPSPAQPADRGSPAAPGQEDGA

[2] = biological target: T2, Tyrosine-protein kinase receptor UFO (Mus musculus) (UniProt Q00993); test: Inhibition of AXL in mouse BaF3 cells assessed as reduction in AKT phosphorylation at S473 residue by Western blot analysis; type: cell-based; settings: dose 0.1-10 nM
T2 sequence (whole entry): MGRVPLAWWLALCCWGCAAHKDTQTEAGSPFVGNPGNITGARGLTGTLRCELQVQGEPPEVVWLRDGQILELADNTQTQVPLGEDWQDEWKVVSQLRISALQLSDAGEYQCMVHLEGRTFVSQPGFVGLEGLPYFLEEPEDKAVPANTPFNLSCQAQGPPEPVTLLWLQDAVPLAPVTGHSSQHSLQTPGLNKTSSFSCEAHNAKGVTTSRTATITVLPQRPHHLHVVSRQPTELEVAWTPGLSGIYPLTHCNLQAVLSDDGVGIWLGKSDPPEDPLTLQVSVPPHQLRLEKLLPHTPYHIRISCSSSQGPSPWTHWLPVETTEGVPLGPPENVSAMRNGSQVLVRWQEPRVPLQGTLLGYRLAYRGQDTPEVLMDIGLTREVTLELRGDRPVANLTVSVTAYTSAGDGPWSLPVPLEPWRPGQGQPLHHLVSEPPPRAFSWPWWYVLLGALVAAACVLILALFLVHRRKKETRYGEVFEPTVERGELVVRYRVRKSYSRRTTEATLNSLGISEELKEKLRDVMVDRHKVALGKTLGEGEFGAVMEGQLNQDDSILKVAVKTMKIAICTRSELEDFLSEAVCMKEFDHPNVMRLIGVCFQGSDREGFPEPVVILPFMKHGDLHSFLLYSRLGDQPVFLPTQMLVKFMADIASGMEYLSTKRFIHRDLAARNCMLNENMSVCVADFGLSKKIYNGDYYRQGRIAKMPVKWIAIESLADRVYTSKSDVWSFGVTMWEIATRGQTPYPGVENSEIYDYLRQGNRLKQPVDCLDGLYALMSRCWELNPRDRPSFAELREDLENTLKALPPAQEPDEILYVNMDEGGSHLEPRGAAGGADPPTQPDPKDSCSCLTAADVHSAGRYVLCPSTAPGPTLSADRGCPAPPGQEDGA
In short: (§1)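 Cells in exponential growth (BaF3 engineered to stably express constitutively active human wild-type TEL-Axl; MKN-45) exposed to the indicated concentrations for 2 h, then lysed in 1× SDS sample buffer. Phosphorylated proteins detected by Western blot.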

[3] = biological target: Platelet-derived growth factor receptor alpha (Homo sapiens, UniProt P16234); test: Inhibition of PDGFRalpha (unknown origin) by ELISA
[4] = biological target: T2, Tyrosine-protein kinase receptor UFO (Mus musculus); test: Inhibition of AXL phosphorylation in mouse BaF3 by Western blot analysis; settings: dose 0.1-10 nM; in short: as §1
BaF3 = test: Antiproliferative activity against mouse BaF3 stably expressing human TEL-AXL incubated for 72 hrs; type: functional, cell-based; settings: BaF3, 72 h
[5] = biological target: Vascular endothelial growth factor receptor 1 (Homo sapiens, UniProt P17948); test: Inhibition of VEGFR1 (unknown origin) by ELISA
[6] = biological target: Platelet-derived growth factor receptor beta (Homo sapiens, UniProt P09619); test: Inhibition of PDGFRbeta (unknown origin) by ELISA
[7] = biological target: Receptor tyrosine-protein kinase erbB-4 (Homo sapiens, UniProt Q15303); test: Inhibition of ERBB4 (unknown origin) by ELISA
[8] = Half life in Sprague-Dawley rat at 3 mg/kg, po via gavage measured up to 24 hrs by LC-MS analysis; type: ADME, organism-based; settings: in vivo
In short: (§2)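 Male Sprague-Dawley rats (n = 3) dosed once by oral gavage at 3 mg/kg as a solution in 5% DMSO/95% (0.5% CMC-Na). Blood sampled at 0.25, 0.5, 1, 2, 4, 6, 8 and 24 h, kept on wet ice, serum separated by centrifugation and stored at -20 °C. Serum levels measured by LC-MS/MS; parameters reported as means.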

[9] = AUC (0 to infinity) in Sprague-Dawley rat at 3 mg/kg, po via gavage measured up to 24 hrs by LC-MS analysis; type: ADME, organism-based; set-up: route oral, dose 3 mg/kg, time <=24; settings: in vivo; in short: as §2
MKN-45 = test: Antiproliferative activity against human MKN-45 cells incubated for 72 hrs; type: functional, cell-based; settings: MKN-45, 72 h
In short: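 MKN-45 cells (MET-amplified gastric carcinoma) grown in the supplier-recommended medium and serum, seeded at low density and treated the next day across a concentration range for 72 h. Proliferation read by SRB or CCK-8. IC50 obtained from a four-parameter concentration-response fit; mean ± SD of two independent assays.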

[10] = Inhibition of ABL (unknown origin) by ELISA; set-up: species or system Homo sapiens
[11] = biological target: Hepatocyte growth factor receptor (Homo sapiens, UniProt P08581); test: Inhibition of c-met phosphorylation at Y1234/Y1235 residues in human MKN-45 cells by Western blot analysis; type: cell-based; settings: dose 2.5-20 nM; in short: as §1
[12] = biological target: Receptor tyrosine-protein kinase erbB-2 (Homo sapiens, UniProt P04626); test: Inhibition of ERBB2 (unknown origin) by ELISA
[13] = biological target: Mast/stem cell growth factor receptor Kit (Homo sapiens, UniProt P10721); test: Inhibition of Kit(unknown origin) by ELISA
Mast/stem cell growth factor receptor Kit, sequence (P10721 whole entry): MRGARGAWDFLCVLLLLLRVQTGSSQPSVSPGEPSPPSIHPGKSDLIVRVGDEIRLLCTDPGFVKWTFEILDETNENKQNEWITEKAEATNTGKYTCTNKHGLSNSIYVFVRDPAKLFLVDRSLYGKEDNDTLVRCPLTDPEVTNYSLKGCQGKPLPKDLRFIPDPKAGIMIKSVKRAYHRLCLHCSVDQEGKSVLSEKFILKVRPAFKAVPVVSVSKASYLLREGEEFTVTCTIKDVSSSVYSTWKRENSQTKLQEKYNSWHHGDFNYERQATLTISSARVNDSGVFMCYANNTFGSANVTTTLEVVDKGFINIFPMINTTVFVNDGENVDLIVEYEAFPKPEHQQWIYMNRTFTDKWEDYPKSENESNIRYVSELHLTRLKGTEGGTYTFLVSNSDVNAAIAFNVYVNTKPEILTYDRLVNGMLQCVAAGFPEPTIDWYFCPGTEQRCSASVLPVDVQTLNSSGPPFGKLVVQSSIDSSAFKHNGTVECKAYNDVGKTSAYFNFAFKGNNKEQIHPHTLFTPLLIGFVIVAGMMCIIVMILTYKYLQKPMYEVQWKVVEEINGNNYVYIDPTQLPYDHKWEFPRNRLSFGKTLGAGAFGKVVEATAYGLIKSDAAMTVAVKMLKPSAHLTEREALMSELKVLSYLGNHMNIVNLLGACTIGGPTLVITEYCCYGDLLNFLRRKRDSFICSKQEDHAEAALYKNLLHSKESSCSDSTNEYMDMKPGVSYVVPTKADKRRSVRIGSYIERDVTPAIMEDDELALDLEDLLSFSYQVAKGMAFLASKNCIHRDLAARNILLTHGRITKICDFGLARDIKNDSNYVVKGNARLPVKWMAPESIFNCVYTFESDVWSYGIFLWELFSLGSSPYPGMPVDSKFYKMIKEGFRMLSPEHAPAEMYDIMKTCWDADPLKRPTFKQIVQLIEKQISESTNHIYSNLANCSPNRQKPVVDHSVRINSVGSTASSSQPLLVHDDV

Platelet-derived growth factor receptor beta, sequence (P09619 whole entry): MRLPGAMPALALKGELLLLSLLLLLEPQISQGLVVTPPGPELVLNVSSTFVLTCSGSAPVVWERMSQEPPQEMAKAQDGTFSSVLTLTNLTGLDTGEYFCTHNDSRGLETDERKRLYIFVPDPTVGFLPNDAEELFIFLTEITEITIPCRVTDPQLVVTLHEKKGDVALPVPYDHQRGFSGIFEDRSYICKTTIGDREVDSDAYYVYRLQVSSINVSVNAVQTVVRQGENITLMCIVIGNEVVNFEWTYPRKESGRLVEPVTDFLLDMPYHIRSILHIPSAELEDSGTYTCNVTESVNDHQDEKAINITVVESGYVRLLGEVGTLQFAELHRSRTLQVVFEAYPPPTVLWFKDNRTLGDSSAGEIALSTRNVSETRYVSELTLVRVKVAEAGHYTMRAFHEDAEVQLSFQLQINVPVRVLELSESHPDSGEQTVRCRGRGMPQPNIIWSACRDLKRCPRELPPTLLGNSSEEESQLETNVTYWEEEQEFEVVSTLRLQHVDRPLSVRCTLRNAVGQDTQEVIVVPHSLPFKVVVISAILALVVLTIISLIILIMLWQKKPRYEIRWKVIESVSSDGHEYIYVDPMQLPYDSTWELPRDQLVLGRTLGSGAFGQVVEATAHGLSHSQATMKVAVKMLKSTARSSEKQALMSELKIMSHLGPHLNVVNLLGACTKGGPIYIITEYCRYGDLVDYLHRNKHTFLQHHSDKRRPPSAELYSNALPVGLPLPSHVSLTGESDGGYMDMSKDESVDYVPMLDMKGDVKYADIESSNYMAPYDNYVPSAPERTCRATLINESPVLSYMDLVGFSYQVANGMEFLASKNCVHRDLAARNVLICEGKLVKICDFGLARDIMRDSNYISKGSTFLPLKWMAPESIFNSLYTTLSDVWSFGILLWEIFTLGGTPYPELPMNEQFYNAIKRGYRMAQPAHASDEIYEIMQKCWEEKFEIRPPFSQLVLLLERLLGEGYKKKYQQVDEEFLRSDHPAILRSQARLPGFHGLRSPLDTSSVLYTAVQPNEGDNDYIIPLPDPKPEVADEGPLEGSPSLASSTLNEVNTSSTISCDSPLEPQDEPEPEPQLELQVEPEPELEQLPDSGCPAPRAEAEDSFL
Receptor tyrosine-protein kinase erbB-2, sequence (P04626 whole entry): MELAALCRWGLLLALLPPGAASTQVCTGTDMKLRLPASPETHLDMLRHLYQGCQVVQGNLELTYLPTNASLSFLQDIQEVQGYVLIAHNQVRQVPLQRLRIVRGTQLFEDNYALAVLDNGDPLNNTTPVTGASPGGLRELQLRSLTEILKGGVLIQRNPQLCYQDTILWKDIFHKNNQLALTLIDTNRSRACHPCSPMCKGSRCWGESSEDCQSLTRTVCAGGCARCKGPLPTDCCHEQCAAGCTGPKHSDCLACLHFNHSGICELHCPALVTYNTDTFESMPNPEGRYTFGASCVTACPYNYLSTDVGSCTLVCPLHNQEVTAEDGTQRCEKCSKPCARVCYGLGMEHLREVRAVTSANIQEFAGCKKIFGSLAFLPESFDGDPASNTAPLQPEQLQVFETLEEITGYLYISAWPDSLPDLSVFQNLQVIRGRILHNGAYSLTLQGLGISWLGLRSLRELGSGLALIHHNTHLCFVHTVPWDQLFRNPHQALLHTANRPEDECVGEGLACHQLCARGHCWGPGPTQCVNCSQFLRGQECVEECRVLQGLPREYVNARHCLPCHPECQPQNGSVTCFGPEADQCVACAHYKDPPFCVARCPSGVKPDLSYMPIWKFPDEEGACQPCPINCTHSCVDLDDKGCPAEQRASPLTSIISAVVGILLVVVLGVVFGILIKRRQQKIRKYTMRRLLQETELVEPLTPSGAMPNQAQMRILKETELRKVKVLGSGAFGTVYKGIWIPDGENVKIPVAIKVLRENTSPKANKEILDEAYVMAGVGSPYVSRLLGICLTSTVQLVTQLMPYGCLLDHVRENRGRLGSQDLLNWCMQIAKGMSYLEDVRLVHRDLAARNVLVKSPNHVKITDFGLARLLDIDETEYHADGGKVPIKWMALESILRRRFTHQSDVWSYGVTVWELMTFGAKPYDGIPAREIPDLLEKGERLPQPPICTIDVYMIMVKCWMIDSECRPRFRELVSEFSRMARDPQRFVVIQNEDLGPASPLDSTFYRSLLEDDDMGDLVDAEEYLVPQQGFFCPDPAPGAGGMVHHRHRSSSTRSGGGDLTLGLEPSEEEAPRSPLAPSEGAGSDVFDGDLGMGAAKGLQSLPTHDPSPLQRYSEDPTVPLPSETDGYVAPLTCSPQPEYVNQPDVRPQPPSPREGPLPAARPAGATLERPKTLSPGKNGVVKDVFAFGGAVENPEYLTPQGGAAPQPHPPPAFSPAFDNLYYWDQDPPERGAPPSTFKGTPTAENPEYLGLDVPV
Hepatocyte growth factor receptor, sequence (P08581 whole entry): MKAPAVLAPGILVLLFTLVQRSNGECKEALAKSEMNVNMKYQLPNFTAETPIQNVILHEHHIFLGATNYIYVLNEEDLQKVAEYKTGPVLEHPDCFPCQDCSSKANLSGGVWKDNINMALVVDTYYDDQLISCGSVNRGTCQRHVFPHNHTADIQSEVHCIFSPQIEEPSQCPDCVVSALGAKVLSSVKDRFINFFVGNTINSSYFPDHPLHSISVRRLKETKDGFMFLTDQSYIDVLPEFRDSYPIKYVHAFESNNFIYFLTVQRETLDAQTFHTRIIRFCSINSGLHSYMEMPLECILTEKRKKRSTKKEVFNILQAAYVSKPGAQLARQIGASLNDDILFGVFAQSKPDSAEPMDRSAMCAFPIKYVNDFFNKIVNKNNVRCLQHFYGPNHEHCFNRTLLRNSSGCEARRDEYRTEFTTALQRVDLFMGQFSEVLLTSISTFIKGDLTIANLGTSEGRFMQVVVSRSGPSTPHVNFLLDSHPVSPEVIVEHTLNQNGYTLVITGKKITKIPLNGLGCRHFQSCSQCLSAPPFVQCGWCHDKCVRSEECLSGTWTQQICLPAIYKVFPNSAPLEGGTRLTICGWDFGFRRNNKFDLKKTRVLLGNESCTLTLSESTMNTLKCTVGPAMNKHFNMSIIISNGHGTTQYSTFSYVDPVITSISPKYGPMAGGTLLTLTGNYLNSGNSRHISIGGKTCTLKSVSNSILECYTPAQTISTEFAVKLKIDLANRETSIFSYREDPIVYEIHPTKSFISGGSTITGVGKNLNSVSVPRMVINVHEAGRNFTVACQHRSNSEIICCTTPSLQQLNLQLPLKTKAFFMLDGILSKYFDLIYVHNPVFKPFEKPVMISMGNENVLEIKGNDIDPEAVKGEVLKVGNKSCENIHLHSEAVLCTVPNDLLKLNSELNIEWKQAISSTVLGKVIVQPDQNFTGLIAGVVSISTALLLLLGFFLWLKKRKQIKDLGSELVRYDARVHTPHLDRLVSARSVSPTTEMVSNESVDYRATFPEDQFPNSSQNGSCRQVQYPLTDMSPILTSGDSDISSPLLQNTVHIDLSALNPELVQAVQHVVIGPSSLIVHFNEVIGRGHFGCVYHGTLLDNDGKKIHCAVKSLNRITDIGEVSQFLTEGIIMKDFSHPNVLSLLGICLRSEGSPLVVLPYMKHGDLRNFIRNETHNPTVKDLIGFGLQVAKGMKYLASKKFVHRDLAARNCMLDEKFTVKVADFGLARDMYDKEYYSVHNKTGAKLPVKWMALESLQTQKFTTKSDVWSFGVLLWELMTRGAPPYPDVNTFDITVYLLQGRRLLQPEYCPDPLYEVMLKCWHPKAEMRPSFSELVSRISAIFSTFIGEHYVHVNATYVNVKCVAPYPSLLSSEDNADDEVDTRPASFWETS

IC50 [1]: < 0.0002 µM
inhibition [2]: Dose-Dependent Effect
IC50 [3]: > 1 µM
inhibition [4]: Dose-Dependent Effect
IC50 (BaF3): < 0.001 µM
IC50 [5]: > 1 µM
IC50 [6]: > 1 µM
IC50 [7]: > 1 µM
half-life [8]: 2.74 h
AUC(0-inf) [9]: 44300 ng·h/mL
IC50 (MKN-45): 0.0132 µM
IC50 [10]: > 1 µM
inhibition [11]: Dose-Dependent Effect
IC50 [12]: > 1 µM
IC50 [13]: > 1 µM
SMILES: CC(C)n1cc(C(=O)Nc2cc(F)c(-c3c[nH]c4ncnc(N)c34)cc2F)c(=O)c(-c2ccc(F)cc2)c1
